Source: PubChem BioAssay (Sanford-Burnham Center for Chemical Genomics)
LMPTP inh: LMPTP phosphatase inhibitors, primary screen, biochemical, fluorescence intensity, uHTS | recombinant LMPTP-A, OMFP fluorogenic substrate | actives 0.22% (n = 360,000) | inhibition, % at 20 µM;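 active = compounds that cut the enzyme signal by at least half of the control window in the single-dose screen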;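 note: plate controls were DMSO wells with enzyme plus substrate for no effect and substrate without enzyme for full effect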
Target sequence (P24666 whole entry, looked up): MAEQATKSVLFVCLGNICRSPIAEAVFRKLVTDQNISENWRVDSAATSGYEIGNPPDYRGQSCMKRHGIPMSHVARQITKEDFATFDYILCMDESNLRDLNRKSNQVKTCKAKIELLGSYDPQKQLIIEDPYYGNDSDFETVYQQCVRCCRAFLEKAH
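Assay system: LMPTP-A, protein tyrosine phosphatase of low molecular weight / Medium: pH 6.0 Bis-Tris buffer with DTT and Triton X-100 / Schedule: 50 min enzyme reaction at room temperature, protected from light / Measured by: endpoint fluorescence intensity from OMFP dephosphorylation / Read-out basis: % inhibition relative to no-enzyme and uninhibited control wells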
Scp-1 inhibitor: Scp-1 phosphatase inhibitors, primary screen, biochemical, colorimetric, uHTS; Recombinant Scp1, phosphopeptide, malachite green phosphate absorbance; inhibition, % at 20 µM; actives 0.88% (n = 340,000); AID 493091, 2011;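 active = inhibition above about 50% at 20 µM, limit read from the data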;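 note: plate controls were DMSO wells with enzyme for no effect and wells lacking enzyme for full effect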
Target sequence (Q9GZU7 76-261 limits assumed): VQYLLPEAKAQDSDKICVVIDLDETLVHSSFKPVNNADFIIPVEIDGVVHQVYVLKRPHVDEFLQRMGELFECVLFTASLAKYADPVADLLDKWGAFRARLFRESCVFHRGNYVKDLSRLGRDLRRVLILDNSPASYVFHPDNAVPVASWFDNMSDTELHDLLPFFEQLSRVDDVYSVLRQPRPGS
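Test system – truncated SCP-1 phosphatase (76-261aa) · Reagent – Phosphorylated 17-residue peptide substrate · Incubation – 45 min room-temperature reaction, 5 min colour, 30 min stabiliser · Detection – colorimetric phosphate reagent with accelerator and stabiliser, absorbance at 630 nm · Measure – % inhibition at 20 µM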
STEP block: STEP phosphatase inhibitors, primary screen, biochemical, fluorescence intensity, uHTS; recombinant STEP, OMFP fluorogenic substrate; inhibition, % at 20 µM; actives 0.25% (n = 360,000); AID 588621, 2011;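 active = inhibition at 20 µM, scaled per plate between control wells, above about 37%, limit read from the data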;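 note: 0% = DMSO with enzyme and substrate and 100% = substrate only without enzyme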
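Assay system: isolated STEP enzyme. Buffer or medium: pH 6.0 Bis-Tris with DTT and Tween 20. Also added: fluorogenic phosphatase substrate OMFP at 25 µM final. Dosing: 20 µM, 1% DMSO. Timing: 20 min reaction, room temperature, in the dark. Measured by: fluorescence intensity, excitation 480 nm, emission 540 nm. Evaluation: normalized % inhibition.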
SUMO1-SIM PPI: modulators of SUMO1 protein-protein interactions, primary screen, biochemical, uHTS; Small ubiquitin-related modifier 1 (Homo sapiens), P63165; SUMO1 binding to a labelled peptide, TR-FRET, 1 h; inhibition, % at 20 µM; actives 0.33% (n = 360,000); AID 602429, 2012; in the data active = inhibition above about 37%
Target sequence (P63165 whole entry, looked up): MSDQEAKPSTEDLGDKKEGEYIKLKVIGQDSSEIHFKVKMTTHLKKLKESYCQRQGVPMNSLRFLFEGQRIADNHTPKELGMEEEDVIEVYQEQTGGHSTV
DNMT1 block: human DNMT1 methyltransferase inhibitors, primary screen, biochemical, molecular beacon, fluorescence, HinP1I cleavage, uHTS; actives 0.83% (n = 360,000); DNA (cytosine-5)-methyltransferase 1 (Homo sapiens), P26358; inhibition (reported as % activation of signal), % at 10 µM; in the data active = inhibition above about 50%
Beacon interf DR: spectral interference with molecular beacon fluorescence, dose response, artefact control for DNMT1 inhibitor project, biochemical, fluorescent molecular beacon; shares compounds with DNMT1 block; spectral interference counter-screen; IC50, µM; 200 tested, under 10 active; call rule not given here
DNMT1 confirm: DNMT1 methyltransferase inhibitor retest, confirmation, biochemical, molecular beacon, fluorescence, single concentration; shares compounds with DNMT1 block; DNMT1 molecular beacon HinP1I cleavage; inhibition, % at 10 µM; actives 8% (n = 2,300); AID 602385, 2012;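 active = average inhibition of at least 30% in the single-concentration confirmation test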
Beacon interf: beacon fluorescence artifact counter-screen; shares compounds with DNMT1 block; DNMT1 molecular beacon spectral interference counterscreen, fluorescence 485/520; activation (fluorescence interference), % at 10 µM; actives 1% (n = 2,300); AID 602387;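 active = activation of at least 30% at 10 µM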;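 note: DNMT1 catalytic domain with a HinP1I cleavage step and a FAM/dabcyl DNA beacon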
* = called active by the depositor; x = not tested or not shown. Rows were chosen to be rich in hits. Some 1.7% of all compounds tested hit in one or more screens of this group.

SMILES	LMPTP inh	Scp-1 inhibitor	STEP block	SUMO1-SIM PPI	DNMT1 block	DNMT1 confirm	Beacon interf	others
O=C(C1COc2ccccc2O1)N1CCCC1 (configuration not stated)	-1	-2	-4	5	1	x	x
Cn1ncc(N=Cc2c(O)ccc3ccccc23)c1C(=O)Nc1cccc(Cl)c1	3	-7	0	-6	51*	7	0
C[n+]1cccc2cccc([O-])c21	52*	-14	7	40*	78*	2	-3
CC(=O)Nc1ccc(OCc2cn(CC(=O)c3ccc(O)cc3)nn2)cc1	0	x	0	5	57*	4	-6
Cc1cc(C)cc(Nc2nc(-c3ccc(S(=O)(=O)N4CCCC4)cc3)cs2)c1	4	-4	-2	0	97*	4	6
COc1ccc(C(=O)CSc2nnc(-c3ccco3)c(-c3ccco3)n2)cc1	33	87*	5	16	76*	4	4
O=C1CN(C(=O)NCC(=O)N[C@H](Cc2ccccc2)C(=O)O)c2ccccc2N1	-1	-7	-1	2	74*	1	6
Cc1cccc(C(=O)NNC(=O)c2cc3cc4ccccc4nc3s2)c1	1	8	-4	-4	9	x	x
CCCCC[C@@H](C)N1C[C@@H](COCc2ccccc2)Oc2cc(N3CCC[C@@H]3COC)ccc2S1(=O)=O	4	x	x	8	x	x	x
CC(C)OCCCNc1ccc(N2C(=O)CCCC2=O)cc1[N+](=O)[O-]	1	-7	-4	-38	-4	x	x
Cc1ccccc1-c1cc2nc(C)c(Cl)c(=O)n2[nH]1	0	-10	-4	25	0	x	x
Cc1ccc2nc(SCC(=O)Nc3ccc(C)c(Cl)c3)nc(=O)n2c1	0	-4	2	-2	1	x	x
CC(CC(=O)c1cccs1)CC(=O)c1cccs1	1	-10	2	-1	6	x	x
Cc1cc(C)cc(C(=O)N/N=C/c2ccoc2)c1	1	27	8	-4	14	x	x
CC1CCN(C(=O)Cn2c(=O)c3cccn3c3ccccc32)CC1	0	-4	-1	-1	2	x	x
Cc1ccc(NC(=O)c2c(C(F)(F)F)nn(C)c2Cl)cc1C	0	-7	1	2	0	x	x
CCc1nnc(NC(=O)c2ccc(-c3ccc(Cl)cc3)o2)s1	21	-6	1	1	68*	5	2
CN(CC(=O)Nc1ccccc1Cl)C(=O)COC(=O)c1cccs1	-1	7	-2	-1	3	x	x
COc1ccc(CCNC(=O)c2cnn3ccccc23)c(OC)c1OC	-1	-3	1	4	0	x	x
CCC1=NN2C(=N)/C(=C\c3ccc(SCc4ccco4)o3)C(=O)N=C2S1	42	44	17	54*	108*	6	3
CCc1ccc(NC(=O)C(C)OC(=O)Cc2cc(OC)c(OC)c(OC)c2)cc1 (configuration not stated)	-1	-3	-2	0	-1	x	x
COC(=O)c1ccc(Nc2nc(-c3ccncc3)nc3ccccc23)cc1	3	4	1	38	8	x	x
Fc1ccccc1CN1CCC(Cc2ccccc2)CC1	-2	6	0	0	70*	5	5
CC(=NCc1ccccc1)c1ccc(O)cc1O	0	x	-2	0	7	x	x
O=[N+]([O-])c1cc([N+](=O)[O-])c2cc3ccccc3nc2c1	4	4	4	4	2	x	x
SMILES	LMPTP inh	Scp-1 inhibitor	STEP block	SUMO1-SIM PPI	DNMT1 block	DNMT1 confirm	Beacon interf	others
CC1C(=O)N2CCCc3cc(S(=O)(=O)N4CCN(c5ccccc5F)CC4)cc1c32 (configuration not stated)	1	-5	1	1	-1	x	x
COc1ccc(CNC(=O)CN2C(=O)NC3(CCCCCC3)C2=O)cc1OC	-1	-4	3	3	-3	x	x
Cc1cc(C)cc(NC(=O)Cn2nnc(C(=O)NCCc3ccccc3)c2N)c1	41	-1	0	6	67*	1	-1
S=C(NCc1ccco1)NCc1ccco1	9	4	13	5	50	1	-1
O=C(C1COc2ccccc2O1)N1CCc2ccccc21 (configuration not stated)	2	74*	6	8	58*	11	2
O=C(c1coc(=O)c(Br)c1)N1CCCc2ccccc21	10	19	6	9	58*	2	3
CCCCn1c(N)c(N(CC(C)C)C(=O)c2cc(S(=O)(=O)N3CCOCC3)ccc2Cl)c(=O)[nH]c1=O	0	-7	3	-1	1	x	x
Cc1ccc(-c2nnc(Nc3cccc(O)c3)c3ccccc23)cc1S(=O)(=O)NCCO	1	-2	-1	-5	90*	7	4
CC(=O)c1ccc(OCc2cn(CC(=O)c3ccc(O)cc3)nn2)cc1	0	-8	2	6	37	x	x
O=C(Nc1ccc(N2CCCC2)cc1)c1cccc(-c2cc3ccccc3oc2=O)c1	23	-3	9	-2	76*	-1	4
Cc1c(CCC(=O)O)c(=O)oc2cc3occ(-c4ccc(Cl)cc4)c3cc12	12	-12	5	24	3	x	x
CCSc1nnc(NC(=O)C2Cc3ccccc3CN2C(=O)c2ccco2)s1 (configuration not stated)	3	-2	1	20	53*	4	0
COC(=O)COc1ccc(/C=C2\SC(=O)N(CC(=O)Nc3ccccc3F)C2=O)cc1	-2	-6	2	2	17	x	x
